Article PMC9307089 (Journal of medicinal chemistry, 2021)
Read-outs that look alike come from different tables or passages of the source. Numbered stars: 1 amine (or outer) side, 2 acyl side, 3 side chain; on linkers, the order of the positions; unused ones are H or OH. Square brackets hold non-standard residues; d marks the D form. Peptide text beside a SMILES is read from it. X1 = N=C(N)NCCC[C@H](N[*:1])C(=O)c1nc2ccc(C(=O)[*:2])cc2s1

Experiments:
[1] = target: T1, recombinant serine protease domain of HGFA (Homo sapiens, UniProt Q04756); experiment: Fluorescent kinetic enzyme inhibition assay, HGFA; format: biochemical
T1 sequence (Q04756 408-646 limits assumed): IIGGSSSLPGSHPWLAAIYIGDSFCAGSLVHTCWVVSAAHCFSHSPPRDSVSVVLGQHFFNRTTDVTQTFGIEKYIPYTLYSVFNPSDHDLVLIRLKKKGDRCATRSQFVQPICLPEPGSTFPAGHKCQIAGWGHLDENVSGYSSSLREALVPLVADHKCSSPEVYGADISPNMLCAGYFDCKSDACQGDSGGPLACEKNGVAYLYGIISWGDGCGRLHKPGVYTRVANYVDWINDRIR

[2] = Mouse pharmacokinetics, IP dosing; conditions: for duration of compound exposure (detectable compound) in plasma: monitored for 24 h
[3] = Mouse plasma protein binding; format: in vitro ADME
[4] = In vitro stability in mouse plasma; format: in vitro ADME
[5] = In vitro stability in human plasma; format: in vitro ADME
[6] = target: thrombin (Homo sapiens, UniProt P00734); experiment: Chromogenic kinetic enzyme assay, thrombin; format: biochemical
[7] = system: EBC-1 lung cancer cells; conditions: previous finding; cited from earlier work
[8] = system: H596 lung cancer cells; experiment: Pro-HGF-mediated growth of H596 cells in vitro; format: cell-based; conditions: pro-HGF 50 ng/ml; JNJ 500 nM, nafamostat […], ZFH7116 10 μM
[9] = target: hepsin (Homo sapiens, UniProt P05981); experiment: Proteolytic processing of recombinant pro-HGF by hepsin; format: biochemical; conditions: pro-HGF 10 ng, hepsin 10 nM, one hour
How it was run: (§1)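 Recombinant pro-HGF (10 ng) was incubated 1 h with matriptase (1 nM), hepsin (10 nM) or HGFA (5 nM), with or without test compound. Products were immunoblotted with a polyclonal antibody detecting pro-HGF and the alpha and beta chains of active HGF. Active HGF was run as positive control.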

[10] = system: EBC-1 lung cancer cells; experiment: Cell viability, pro-HGF-mediated resistance to MET inhibitor JNJ-38877605; format: cell-based; conditions: JNJ-38877605 25 nM, pro-HGF 100 ng/ml, inhibitor 1 μM, 48 h
How it was run: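 EBC-1 cells pre-incubated 24 h with pro-HGF (100 ng/ml), with or without test compound (1μM), then treated with MET kinase inhibitor JNJ-38877605 (25nM). Viability read by CellTiterGlo after 48 hrs. Means±S.E.M., n=3. One-way ANOVA with Dunnett's multiple comparison test against JNJ plus pro-HGF treated cells.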

[11] = target: T2, HGFA (Homo sapiens, UniProt Q04756); experiment: Proteolytic processing of recombinant pro-HGF by HGFA; format: biochemical; conditions: pro-HGF 10 ng, HGFA 5 nM, one hour
T2 sequence (Q04756 373-655): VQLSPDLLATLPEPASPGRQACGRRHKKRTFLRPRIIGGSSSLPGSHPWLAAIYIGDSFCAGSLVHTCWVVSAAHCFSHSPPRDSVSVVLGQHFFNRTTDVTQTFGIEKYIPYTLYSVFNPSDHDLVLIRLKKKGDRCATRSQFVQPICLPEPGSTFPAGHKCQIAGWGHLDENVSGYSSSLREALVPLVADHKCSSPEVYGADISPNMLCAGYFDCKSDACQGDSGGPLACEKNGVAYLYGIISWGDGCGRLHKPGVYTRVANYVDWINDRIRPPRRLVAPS
How it was run: as §1

[12] = target: T3, matriptase (Homo sapiens, UniProt Q9Y5Y6); experiment: Proteolytic processing of recombinant pro-HGF by matriptase; format: biochemical; conditions: pro-HGF 10 ng, matriptase 1 nM, one hour
T3 sequence (Q9Y5Y6 1-855): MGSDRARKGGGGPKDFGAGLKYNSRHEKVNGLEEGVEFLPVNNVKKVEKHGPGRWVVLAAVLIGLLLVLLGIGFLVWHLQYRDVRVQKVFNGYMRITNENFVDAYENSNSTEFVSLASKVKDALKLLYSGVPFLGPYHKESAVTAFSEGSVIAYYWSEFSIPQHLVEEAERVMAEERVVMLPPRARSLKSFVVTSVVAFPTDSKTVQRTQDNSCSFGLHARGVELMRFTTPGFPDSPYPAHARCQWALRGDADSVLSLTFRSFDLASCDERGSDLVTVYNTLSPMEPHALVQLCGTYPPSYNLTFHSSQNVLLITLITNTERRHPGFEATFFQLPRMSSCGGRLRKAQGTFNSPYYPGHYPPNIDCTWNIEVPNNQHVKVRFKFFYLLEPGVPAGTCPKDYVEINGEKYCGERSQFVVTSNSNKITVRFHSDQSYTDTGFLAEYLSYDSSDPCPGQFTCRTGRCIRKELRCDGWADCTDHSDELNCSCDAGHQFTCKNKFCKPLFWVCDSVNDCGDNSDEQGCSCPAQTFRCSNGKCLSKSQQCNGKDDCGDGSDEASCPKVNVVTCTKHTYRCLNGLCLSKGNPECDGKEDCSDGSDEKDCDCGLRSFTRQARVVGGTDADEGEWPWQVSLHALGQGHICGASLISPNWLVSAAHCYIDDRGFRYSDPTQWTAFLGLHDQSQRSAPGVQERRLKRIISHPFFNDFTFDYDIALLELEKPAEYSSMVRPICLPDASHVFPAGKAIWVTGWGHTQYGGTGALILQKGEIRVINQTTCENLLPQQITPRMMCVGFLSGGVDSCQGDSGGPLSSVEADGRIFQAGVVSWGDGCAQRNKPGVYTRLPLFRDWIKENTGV
How it was run: as §1

[13] = Tolerability in mice, daily IP for 7 days; format: in vivo
[14] = system: HCC827 cells; experiment: Pro-HGF-mediated wound healing; format: cell-based; conditions: HCC827, inhibitor 10 μM, 24 h
How it was run: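 HCC827 monolayers were grown to confluence, serum-starved overnight and scratched. Cells were then pre-incubated 30 min with test compound (10 μM) and stimulated with HGF or pro-HGF for 24 h. Plates were stained with crystal violet and wound closure imaged; data average n=3.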

[15] = system: HCC827 lung cancer cells; experiment: Cell viability, pro-HGF-mediated resistance to gefitinib; format: cell-based; conditions: gefitinib 20 nM, pro-HGF 100 ng/ml, inhibitor 0.1-1 μM, 72 h
How it was run: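 HCC827 cells (EGFR exon-19 E746–A750 deletion) were exposed to gefitinib (20 nM), with or without pro-HGF (100 ng/ml), and test compound (0.1–1 μM) as indicated. Viability was read by crystal violet staining after 72 h. Data are means ± S.E.M. of n=3–5, analysed by one-way ANOVA with Dunnett's test against cells given gefitinib plus pro-HGF.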

[16] = read-out: Thrombin IC50, chromogenic substrate S2238

Sequence of hepsin (P05981 whole entry): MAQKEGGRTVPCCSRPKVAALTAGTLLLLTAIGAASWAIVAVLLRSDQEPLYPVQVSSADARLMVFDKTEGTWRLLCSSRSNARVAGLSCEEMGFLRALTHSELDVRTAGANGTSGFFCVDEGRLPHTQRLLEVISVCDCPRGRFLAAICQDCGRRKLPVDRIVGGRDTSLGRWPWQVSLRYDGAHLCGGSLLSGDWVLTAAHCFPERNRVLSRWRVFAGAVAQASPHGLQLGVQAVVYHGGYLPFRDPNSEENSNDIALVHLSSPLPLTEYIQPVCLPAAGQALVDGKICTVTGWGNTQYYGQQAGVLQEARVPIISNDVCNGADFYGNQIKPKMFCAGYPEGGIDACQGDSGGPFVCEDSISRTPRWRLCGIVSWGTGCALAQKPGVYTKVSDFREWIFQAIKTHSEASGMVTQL

Structure (SMILES): CC(=O)N[C@H]1CCC(=O)NCCCC[C@@H](C(=O)N[C@@H](CCCNC(=N)N)C(=O)c2nc3ccccc3s2)NC(=O)[C@H](CC(C)C)NC1=O [Compound 19, Ac-cyclo(ELK)-R- ketobenzothiazole]
- IC50 [1]: > 20 µM
- duration of compound exposure (detectable compound) in plasma ([2]; IP 20 mg/kg): ≤ 8 h
- half-life ([2]; mouse, plasma, ip, 20 mg/kg): < 0.5 h
- Mouse PPB (% free) [3]: 6.0 % free
- half-life [4]: 2.62 h
- half-life [5]: > 4.82 h
- IC50 [6]: > 20 µM

Structure (SMILES): CC(=O)N[C@H]1CCCCNC(=O)C[C@@H](C(=O)N[C@@H](CCCNC(=N)N)C(=O)c2nc3ccccc3s2)NC(=O)[C@H](CC(C)C)NC1=O [Compound 15, Ac-cyclo(KLD)-R-ketobenzothiazole]
- Mouse PPB (% free) [3]: 85.3 % free

Structure (SMILES): CC(=O)N[C@H]1CC(=O)NCCCC[C@@H](C(=O)N[C@@H](CCCNC(=N)N)C(=O)c2nc3ccccc3s2)NC(=O)[C@H](Cc2ccccc2)NC1=O [Compound 29, Ac-cyclo(DFK)-R- ketobenzothiazole]
- AUC in mice (in words) ([2]; IP 20 mg/kg): comparable to 18

Structure (SMILES): CC(=O)N[C@H]1CCCCNC(=O)CC[C@@H](C(=O)N[C@@H](CCCNC(=N)N)C(=O)c2nc3ccccc3s2)NC(=O)[C@H](CC(C)C)NC1=O [Compound 16, Ac-cyclo(KLE)-R-ketobenzothiazole]
- duration of compound exposure (detectable compound) in plasma ([2]; IP 20 mg/kg): ≤ 8 h
- Mouse PPB (% free) [3]: 18.4 % free

Structure (SMILES): CC(=O)N[C@H]1CCCCNC(=O)CC[C@@H](C(=O)N[C@@H](CCCNC(=N)N)C(=O)c2nc3ccccc3s2)NC(=O)[C@H](CCCNC(=N)N)NC1=O [Compound 17, Ac-cyclo(KRE)-R- ketobenzothiazole]
- Mouse PPB (% free) [3]: 25.9 % free

Structure (SMILES): CC1CN(CC2CCN(Cc3ccccc3)CC2)C(=O)N(c2cccc(C(=N)N)c2)C1.O=C(O)C(F)(F)F (stereo not shown) [SRI31215]
- HGF-mediated survival of MET-amplified cancer cells upon MET inhibition [7]: inhibited

Structure (SMILES): Cn1cc(-c2ccc3nnc(C(F)(F)c4ccc5ncccc5c4)n3n2)cn1 [JNJ-38877605]
- pro-HGF-mediated growth of H596 cells [8]: inhibited the pro-HGF-mediated growth of H596 cells

Structure (SMILES): CC(=O)N[C@H]1CC(=O)NCCCC[C@@H](C(=O)N[C@@H](CCCNC(=N)N)C(=O)c2nc3ccccc3s2)NC(=O)[C@H](CC(C)C)NC1=O [Compound 18, Ac-cyclo(DLK)-R- ketobenzothiazole]
- AUC in mice (in words) ([2]; IP 20 mg/kg): high
- duration of compound exposure above IC50s ([2]; IP 20 mg/kg): 24 h
- duration of compound exposure (detectable compound) in plasma ([2]; IP 20 mg/kg): > 24 h
- inhibition of pro-HGF activation by hepsin [9]: potently inhibited
- Mouse PPB (% free) [3]: 28.6 % free
- pro-survival activity of pro-HGF in JNJ-38877605-treated EBC-1 cells [10]: blocked the pro-survival activity of pro-HGF
- inhibition of pro-HGF activation by HGFA [11]: did not inhibit
- inhibition of pro-HGF activation by matriptase [12]: potently inhibited
- tolerated dose [13]: up to 20 mg/kg
- pro-HGF-mediated wound closure [14]: significantly inhibited

Structure (SMILES): CC(=O)N[C@@H](CO)C(=O)N[C@@H](CCCCN)C(=O)N[C@@H](CC(C)C)C(=O)N[C@@H](CCCNC(=N)N)C(=O)c1nc2ccc(C(=O)N[C@H](C(N)=O)C(C)C)cc2s1 [Compound 31] (Ac-SKL[X1]V-NH2)
- pro-survival effect of pro-HGF in gefitinib-treated HCC827 cells [15]: blocked the pro-survival effects of pro-HGF
- inhibition of pro-HGF activation by hepsin [9]: potently inhibited
- Mouse PPB (% free) [3]: 16.7 % free
- pro-survival activity of pro-HGF in JNJ-38877605-treated EBC-1 cells [10]: blocked the pro-survival activity of pro-HGF
- inhibition of pro-HGF activation by HGFA [11]: potently inhibited
- pro-HGF-mediated growth of H596 cells [8]: blocked the growth-promoting activity of pro-HGF
- inhibition of pro-HGF activation by matriptase [12]: potently inhibited
- pro-HGF-mediated wound closure [14]: significantly inhibited

Structure (SMILES): CC(=O)N[C@H]1CC(=O)NCCCC[C@@H](C(=O)N[C@@H](CCCNC(=N)N)C(=O)c2nc3ccccc3s2)NC(=O)[C@H](CCC(N)=O)NC1=O [Compound 26, Ac-cyclo(DQK)-R- ketobenzothiazole]
- IC50 [6, 16]: > 20 µM

Structure (SMILES): N=C(N)Nc1ccc(C(=O)Oc2ccc3cc(C(=N)N)ccc3c2)cc1 [Nafamostat]
- pro-HGF-mediated growth of H596 cells [8]: inhibited the pro-HGF-mediated growth of H596 cells

Structure (SMILES): CC(=O)N[C@H]1CC(=O)NCCCC[C@@H](C(=O)N[C@@H](CCCNC(=N)N)C(=O)c2nc3ccccc3s2)NC(=O)[C@H](C(C)C)NC1=O [Compound 24, Ac-cyclo(DVK)-R- ketobenzothiazole]
- IC50 [6, 16]: > 20 µM

Structure (SMILES): CC(=O)N[C@H]1CC(=O)NCCCC[C@@H](C(=O)N[C@@H](CCCNC(=N)N)C(=O)c2nc3ccccc3s2)NC(=O)[C@H]([C@@H](C)O)NC1=O [Compound 27, Ac-cyclo(DTK)-R- ketobenzothiazole]
- IC50 [6, 16]: > 20 µM

Structure (SMILES): CC(=O)N[C@H]1CC(=O)NCCCC[C@@H](C(=O)N[C@@H](CCCNC(=N)N)C(=O)c2nc3ccccc3s2)NC(=O)[C@H](CC(N)=O)NC1=O [Compound 25, Ac-cyclo(DNK)-R- ketobenzothiazole]
- IC50 [6, 16]: > 20 µM

Structure (SMILES): CC(=O)N[C@H]1CC(=O)NCCCC[C@@H](C(=O)N[C@@H](CCCNC(=N)N)C(=O)c2nc3ccccc3s2)NC(=O)CNC1=O [Compound 22, Ac-cyclo(DGK)-R- ketobenzothiazole]
- IC50 [6, 16]: > 20 µM

Structure (SMILES): CC(=O)N[C@H]1CC(=O)NCCCC[C@@H](C(=O)N[C@@H](CCCNC(=N)N)C(=O)c2nc3ccccc3s2)NC(=O)[C@H](C)NC1=O [Compound 23, Ac-cyclo(DAK)-R- ketobenzothiazole]
- IC50 [6, 16]: > 20 µM

Structure (SMILES): CC(=O)N[C@H]1CC(=O)NCCCC[C@@H](C(=O)N[C@@H](CCCNC(=N)N)C(=O)c2nc3ccccc3s2)NC(=O)[C@H](Cc2ccc(O)cc2)NC1=O [Compound 30, Ac-cyclo(DYK)-R- ketobenzothiazole]
- IC50 [6, 16]: > 20 µM
